Results taken from ChEMBL document CHEMBL4257584, “Sterol 14α-Demethylase Structure-Based Optimization of Drug Candidates for Human Infections with the Protozoan Trypanosomatidae” (J Med Chem, 2018).
Calls of active or inactive are those of the source. No cut-off for these calls is given here.

Legend:
[1] = Drug uptake in BALB/c mouse blood at 25 mg/kg, po via gavage measured after 4 hrs post dose by […]; assay type: ADME, organism-based; settings: read-out: Drug uptake
How it was run: (§1)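 BALB/c mice get a single oral gavage dose of 25 mg/kg; tissues are collected 4 h post-dose. About 100 mg tissue is diluted 5-fold in PBS and homogenized. Homogenate is extracted as for plasma (ketoconazole internal standard, acetonitrile extraction) and quantified by HPLC-UV at 291 nm, 0.1 μM detection limit, n=2.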

[2] = biological target: Putative lanosterol 14-alpha-demethylase (Leishmania infantum) (UniProt A2TEF2); experiment: Inhibition of Leishmania infantum CYP51 expressed in Escherichia coli using [3-3H]-obtusifoliol as substrate after 60 mins by LC-MS analysis
Sequence of Putative lanosterol 14-alpha-demethylase (Leishmania infantum) (A2TEF2 1-480): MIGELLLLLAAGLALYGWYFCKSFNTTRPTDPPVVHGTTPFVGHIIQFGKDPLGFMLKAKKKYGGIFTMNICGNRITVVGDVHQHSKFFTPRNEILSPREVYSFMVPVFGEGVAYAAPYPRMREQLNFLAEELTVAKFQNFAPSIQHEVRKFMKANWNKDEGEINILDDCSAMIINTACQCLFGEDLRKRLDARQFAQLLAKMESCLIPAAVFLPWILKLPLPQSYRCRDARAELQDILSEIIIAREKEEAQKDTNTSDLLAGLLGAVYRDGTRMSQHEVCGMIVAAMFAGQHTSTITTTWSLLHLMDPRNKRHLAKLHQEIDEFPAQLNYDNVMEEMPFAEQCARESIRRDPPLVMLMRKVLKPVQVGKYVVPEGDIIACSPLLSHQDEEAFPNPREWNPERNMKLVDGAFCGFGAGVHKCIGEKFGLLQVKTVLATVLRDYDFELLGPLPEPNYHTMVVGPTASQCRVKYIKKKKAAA
How it was run: (§2)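 Reconstituted reaction: 1 μM purified CYP51, 2 μM T. brucei NADPH-P450 reductase, 100 μM dilauroylphosphatidylcholine, isocitrate dehydrogenase/isocitrate regeneration, 50 mM K phosphate pH 7.2, 10% glycerol. [3-3H]sterol substrate at 50 μM final (eburicol for T. cruzi; obtusifoliol for T. brucei and L. infantum) with inhibitor at 1.1 μM final. Preincubate 60 s at 37 °C, start with 100 μM NADPH, run 60 min, EtOAc extraction. Gives % inhibition of 14α-demethylation, triplicate, mean ± SD.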

[3] = biological target: Putative lanosterol 14-alpha-demethylase (Leishmania infantum, UniProt A2TEF2); experiment: Binding affinity to Leishmania infantum CYP51 expressed in Escherichia coli
Sequence of Putative lanosterol 14-alpha-demethylase (A2TEF2 whole entry): as the sequence (A2TEF2 1-480) above
How it was run: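 Purified E. coli-expressed L. infantum CYP51 at 0.5 μM is titrated with ligand at 0.1–1 μM in 5 cm path cuvettes. Difference-spectrum absorbance change Δ(A430−A411) is plotted against ligand concentration. Apparent Kd comes from a Morrison (quadratic) tight-binding fit by nonlinear regression.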

Mus musculus [4] = experiment: Toxicity in Swiss Webster mouse assessed as effect on spleen weight at 200 mg/kg, po administered as single dose measured after 48 hrs; assay type: organism-based; settings: in vivo
How it was run: (§3)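 Swiss Webster mice (21–23 g, n=3) get a single oral 200 mg/kg dose, given as in the PK study. They are inspected for toxic and sub-toxic signs per OECD guidelines (behaviour, motility, neurological state, skin, fur), and body weight is tracked 0–48 h. At 48 h, mice are euthanized and organ weights are normalized to body weight. Blood is taken for haematology and plasma biochemistry.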

Mus musculus [5] = experiment: Toxicity in Swiss Webster mouse assessed as effect on kidney weight at 200 mg/kg, po administered as single dose measured after 48 hrs; assay type: organism-based; settings: in vivo; how it was run: as §3
[6] = biological target: Lanosterol 14-alpha-demethylase (Trypanosoma brucei brucei (strain 927/4 GUTat10.1)) (UniProt Q385E8); experiment: Inhibition of Trypanosoma brucei […] CYP51 expressed in Escherichia coli using [3-3H]-obtusifoliol as substrate after 60 mins by LC-MS analysis; how it was run: as §2
Sequence of Lanosterol 14-alpha-demethylase (Trypanosoma brucei brucei (strain 927/4 GUTat10.1)) (Q385E8 1-481): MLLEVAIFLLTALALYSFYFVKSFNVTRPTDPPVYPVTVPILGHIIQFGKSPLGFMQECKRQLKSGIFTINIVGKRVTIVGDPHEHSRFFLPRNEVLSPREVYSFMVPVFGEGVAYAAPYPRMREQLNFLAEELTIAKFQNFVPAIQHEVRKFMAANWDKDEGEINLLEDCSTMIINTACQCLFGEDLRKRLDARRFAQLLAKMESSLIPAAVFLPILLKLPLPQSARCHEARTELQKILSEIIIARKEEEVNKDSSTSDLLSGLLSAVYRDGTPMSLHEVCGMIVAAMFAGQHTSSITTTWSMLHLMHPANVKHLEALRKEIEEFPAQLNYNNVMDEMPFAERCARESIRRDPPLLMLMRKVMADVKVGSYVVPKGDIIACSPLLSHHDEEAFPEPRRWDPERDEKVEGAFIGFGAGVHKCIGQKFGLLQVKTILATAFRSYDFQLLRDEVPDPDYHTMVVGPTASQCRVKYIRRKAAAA

Mus musculus [7] = experiment: Toxicity in Swiss Webster mouse assessed as effect on neurological conditions at 200 mg/kg, po administered as single dose measured after 48 hrs; assay type: organism-based; settings: in vivo; how it was run: as §3
Mus musculus [8] = experiment: Toxicity in Swiss Webster mouse assessed as effect on lung weight at 200 mg/kg, po administered as single dose measured after 48 hrs; assay type: organism-based; settings: in vivo; how it was run: as §3
[9] = biological target: Sterol 14-alpha demethylase (Trypanosoma cruzi (strain CL Brener)) (UniProt Q7Z1V1); experiment: Inhibition of Trypanosoma cruzi Y CYP51 expressed in Escherichia coli using [3-3H]-eburicol as substrate after 60 mins by LC-MS analysis; how it was run: as §2
Sequence of Sterol 14-alpha demethylase (Trypanosoma cruzi (strain CL Brener)) (Q7Z1V1 whole entry, looked up): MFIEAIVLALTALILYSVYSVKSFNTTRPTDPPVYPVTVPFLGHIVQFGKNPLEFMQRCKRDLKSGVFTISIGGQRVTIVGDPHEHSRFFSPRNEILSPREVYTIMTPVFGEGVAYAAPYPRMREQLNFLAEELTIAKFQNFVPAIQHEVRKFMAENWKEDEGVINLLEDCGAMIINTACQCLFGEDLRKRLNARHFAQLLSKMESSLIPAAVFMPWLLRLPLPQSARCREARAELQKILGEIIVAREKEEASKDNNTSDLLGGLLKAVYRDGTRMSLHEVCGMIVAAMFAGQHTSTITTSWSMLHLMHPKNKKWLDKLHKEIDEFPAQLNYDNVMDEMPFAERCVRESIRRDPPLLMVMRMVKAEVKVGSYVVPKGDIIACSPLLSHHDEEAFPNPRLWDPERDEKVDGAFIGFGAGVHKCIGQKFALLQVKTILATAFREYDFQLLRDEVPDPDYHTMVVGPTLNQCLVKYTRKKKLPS

[10] = Drug uptake in BALB/c mouse lungs at 25 mg/kg, po via gavage measured after 4 hrs post dose by […]; assay type: ADME, organism-based, Lung; settings: read-out: Drug uptake; how it was run: as §1
[11] = Drug uptake in BALB/c mouse spleen at 25 mg/kg, po via gavage measured after 4 hrs post dose by […]; assay type: ADME, organism-based; settings: read-out: Drug uptake; how it was run: as §1
[12] = biological target: Sterol 14-alpha demethylase (Trypanosoma cruzi (strain CL Brener), UniProt Q7Z1V1); experiment: Binding affinity to Trypanosoma cruzi Y CYP51A expressed in Escherichia coli
Sequence of Sterol 14-alpha demethylase (Q7Z1V1 whole entry): as the sequence (Q7Z1V1 whole entry, looked up) above
How it was run: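 Recombinant CYP51A from Y strain T. cruzi, expressed in E. coli and purified, titrated spectrally at 0.5 μM P450 in 5 cm path cuvettes with ligand over 0.1–1 μM. Type of absorbance change in difference spectra Δ(A430-A411) plotted against ligand concentration. Apparent Kd obtained by fitting to the Morrison quadratic tight-binding equation by nonlinear regression.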

Mus musculus [13] = experiment: Toxicity in Swiss Webster mouse assessed as alteration in body to organ ratio at 200 mg/kg, po administered as single dose measured after 48 hrs; assay type: organism-based; settings: in vivo; how it was run: as §3
[14] = Drug uptake in BALB/c mouse liver at 25 mg/kg, po via gavage measured after 4 hrs post dose by […]; assay type: ADME, organism-based; settings: read-out: Drug uptake; how it was run: as §1
[15] = Half life in Sprague-Dawley rat liver microsomes at 1 uM preincubated for 5 mins followed by NADPH addition and measured by LC/MS/MS analysis; assay type: ADME, microsome; settings: microsomes, 1 µM
[16] = Hepatic clearance in human liver microsomes at 1 uM preincubated for 5 mins followed by NADPH addition and measured after 45 mins by LC/MS/MS analysis; assay type: ADME, microsome
Trypanosoma cruzi [17] = experiment: Antiparasitic activity against GFP-expressing Trypanosoma cruzi Tulahuen amastigote formss infected in cardiomyocytes assessed as reduction in rate of parasite multiplication within infected cardiomyocytes measured at 72 hrs post infection by fluorescence microscopy; assay type: functional, organism-based
How it was run: (§4)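 GFP-expressing trypomastigotes (Tulahuen or Y strain) infect cardiomyocyte monolayers at 10 parasites per cell, in DMEM + 10% FBS. Unbound parasites are washed off. At 24 h of infection, inhibitors at 0.5–25 nM in DMSO/DMEM are added and cultured 48 h. Read-out is at 72 h post-infection as GFP fluorescence (RFU) after PBS wash; microscopy uses paraformaldehyde fixation, DAPI and phalloidin stain. Triplicate.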

[18] = Intrinsic clearance in human liver microsomes at 1 uM preincubated for 5 mins followed by NADPH addition and measured after 45 mins by LC/MS/MS analysis; assay type: ADME, microsome; settings: read-out: CLH
Mus musculus [19] = experiment: Toxicity in Swiss Webster mouse assessed as effect on liver weight at 200 mg/kg, po administered as single dose measured after 48 hrs; assay type: organism-based; settings: in vivo; how it was run: as §3
[20] = Half life in human liver microsomes at 1 uM preincubated for 5 mins followed by NADPH addition and measured by LC/MS/MS analysis; assay type: ADME, microsome; settings: microsomes, 1 µM
Mus musculus [21] = experiment: Toxicity in Swiss Webster mouse assessed as effect on biochemical plasma parameters at 200 mg/kg, po administered as single dose measured after 48 hrs; assay type: organism-based; settings: in vivo; how it was run: as §3
Trypanosoma cruzi [22] = experiment: Antiparasitic activity against GFP-expressing Trypanosoma cruzi Y amastigote formss infected in cardiomyocytes assessed as reduction in rate of parasite multiplication within infected cardiomyocytes measured at 72 hrs post infection by fluorescence microscopy; assay type: functional, organism-based; how it was run: as §4
[23] = Lipophilicity, log P of the compound; assay type: physicochemical; settings: octanol/water
Mus musculus [24] = experiment: Toxicity in Swiss Webster mouse assessed as effect on body weight at 200 mg/kg, po administered as single dose measured after 48 hrs; assay type: organism-based; settings: in vivo; how it was run: as §3
Mus musculus [25] = experiment: Toxicity in Swiss Webster mouse at 200 mg/kg, po administered as single dose measured after 48 hrs measured at 48 hrs post dose; assay type: organism-based; settings: in vivo; how it was run: as §3
Mus musculus [26] = experiment: Toxicity in Swiss Webster mouse assessed as effect on animal behavior at 200 mg/kg, po administered as single dose measured after 48 hrs; assay type: organism-based; settings: in vivo; how it was run: as §3
[27] = Hepatic clearance in CD1 mouse liver microsomes at 1 uM preincubated for 5 mins followed by NADPH addition and measured after 45 mins by LC/MS/MS analysis; assay type: ADME, microsome

With `O=C(N[C@@H](Cn1ccnc1)c1c(F)cc(-c2ccc(F)cc2)cc1F)c1ccc(-c2nnc(-c3ccccc3)o2)cc1` the concentration at 4 h [1] was 25 µM, the inhibition [2] was “Active” and the Kd [3] was 24 nM. For the same compound, the Activity (Mus musculus [4]) was “Non-Toxic”, the Activity (Mus musculus [5]) was “Non-Toxic” and the inhibition [6] was “Active”. The Activity (Mus musculus [7]) was “Non-Toxic”, the Activity (Mus musculus [8]) was “Non-Toxic” and the inhibition [9] was “Active”. The concentration at 4 h [10] was 57 µM, the concentration at 4 h [11] was 63 µM and the Kd [12] was 8.4 nM. The Activity (Mus musculus [13]) was “Non-Toxic”, the concentration at 4 h [14] was 120 µM and the t1/2 [15] was 50 min. For the same compound, the CLhep predicted at 1 µM [16] was 10.1 mL/min/kg, the EC50 (Trypanosoma cruzi [17]) was 0.5 nM and the CLint scaled at 1 µM [18] was 19.4 mL/min/kg. For the same compound, the Activity (Mus musculus [19]) was “Non-Toxic”, the t1/2 [20] was 64 min and the Activity (Mus musculus [21]) was “Non-Toxic”. The EC50 (Trypanosoma cruzi [22]) was 1 nM, the logP [23] was 5.6 and the Activity (Mus musculus [24]) was “Non-Toxic”. The NOAEL (Mus musculus [25]) was greater than 200 mg/kg, the Activity (Mus musculus [26]) was “Non-Toxic” and the CLhep predicted at 1 µM [27] was 65.2 mL/min/kg.
